# Source: PubChem (NMMLSC)
# MEKK3 PB1 HTS – modulators of MEKK3-MEK5 PB1 binding, primary screen, biochemical, wildtype MEKK3, multiplex bead flow cytometry, Alexa488-MEK5; Mitogen-activated protein kinase kinase kinase 3 (Homo sapiens), Q99759; bead-based flow cytometry, Alexa488-MEK5 binding to MEKK3; actives lie on both sides; 0 = blocked by unlabeled MEK5, 100 = vehicle; binding response (% of control), % at 10 µM; 1.4% of 290,000 active;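 active means binding response more than 3 SD above or below the average of its plate-row segment, actives on both sides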;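 further: Alexa488 bead fluorescence after subtracting the streptavidin-only scavenger bead signal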
# Target sequence (Q99759 whole entry, looked up): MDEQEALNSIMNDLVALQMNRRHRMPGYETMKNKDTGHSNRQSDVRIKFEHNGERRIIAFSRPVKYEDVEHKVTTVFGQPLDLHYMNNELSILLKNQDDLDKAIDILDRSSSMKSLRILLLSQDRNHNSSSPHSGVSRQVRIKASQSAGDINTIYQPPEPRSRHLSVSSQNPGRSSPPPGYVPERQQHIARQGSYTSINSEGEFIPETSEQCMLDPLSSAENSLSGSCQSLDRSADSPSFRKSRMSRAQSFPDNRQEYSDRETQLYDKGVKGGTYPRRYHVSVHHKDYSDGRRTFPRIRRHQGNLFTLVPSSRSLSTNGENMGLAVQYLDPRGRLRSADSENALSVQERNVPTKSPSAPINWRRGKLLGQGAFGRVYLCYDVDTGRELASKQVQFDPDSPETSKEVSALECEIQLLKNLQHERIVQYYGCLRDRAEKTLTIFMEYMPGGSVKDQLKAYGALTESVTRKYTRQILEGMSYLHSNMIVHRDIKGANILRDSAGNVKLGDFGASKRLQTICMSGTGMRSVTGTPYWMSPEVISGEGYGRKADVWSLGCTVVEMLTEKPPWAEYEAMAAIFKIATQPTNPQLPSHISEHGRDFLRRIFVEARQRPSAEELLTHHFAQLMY
# Efflux pump mplx – inhibitors of Candida efflux pumps in yeast, primary screen, S. cerevisiae, Nile Red, multiplex; inhibition, % at 10 µM; S. cerevisiae Candida pump triplex; 0.44% of 330,000 active;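 active means plate passing quality check with inhibition over a set limit, or well fluorescence over plate mean plus 4 SD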;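 further: Nile Red retained in pooled yeast measured as flow cytometry median fluorescence; 0% = buffer negative control and 100% = Enniatin B positive control; higher means more Nile Red kept so more efflux inhibition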
# ABCB1 inh – ABCB1 efflux pump inhibitors, primary screen, cell-based, multiplex, flow cytometry, ABCG2 counter-screen; ATP-dependent translocase ABCB1 (Homo sapiens), P08183; CCRF-Adr cells, JC-1 efflux; inhibition, % at 6.6 µM; 0.067% of 190,000 active; in the data active means inhibition above about 40%;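 further: 0% = vehicle and 100% = reference inhibitor; higher value means more JC-1 retained so stronger ABCB1 efflux block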
# MEKK2wt PB1 HTS – modulators of MEK5 binding to wildtype MEKK2, primary screen, biochemical, multiplex bead flow cytometry, Alexa488-MEK5 | Mitogen-activated protein kinase kinase kinase 2 (Homo sapiens), Q9Y2U5 | Alexa488-MEK5 binding to MEKK2 WT; actives lie on both sides | binding response (% of control), % at 10 µM | 1.1% of 290,000 active | AID 1531, 2009; in the data active means binding response below about 67% or above about 130%
# ABCG2 block – ABCG2 efflux pump inhibitors, primary screen, multiplex with ABCB1, IgMXP3 cells, flow cytometry. 0.1% of 190,000 active. AID 1325, 2008. inhibition, % at 6.6 µM. JC-1 efflux;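 active means inhibition above 80%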;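 further: 0% = DMSO and 100% = nicardipine control wells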
#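 material = IgMXP3 (ABCG2) plus far-red-tagged CCRF-Adr (ABCB1) cells | amount = 3 million cells/mL, equal mix of both lines | also added = JC-1 transporter substrate | dosing = one concentration, 6.6 µM final | schedule = 10 min at 25 °C | measured by = flow cytometric JC-1 green MFI at 530 nm | read-out basis = percent efflux inhibition, scaled nicardipine 100% to DMSO 0%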
# MEKK2mut PB1 HTS – MEK5 binding signal on mutant MEKK2 PB1, primary screen, biochemical, multiplex bead flow cytometry, Alexa488-MEK5; AID 1530, 2009; percent response, % at 10 µM; Alexa488-MEK5 binding to MEKK2 mutant; 0.35% of 290,000 active; in the data active means percent response above about 24%, passing the limit was not always enough
# MEKK2wt confirm – modulators of MEK5 binding to wildtype MEKK2, confirmation, biochemical, single concentration, multiplex bead flow cytometry. binding response (% of control), % at 10 µM. Alexa488-MEK5 binding to MEKK2 WT; actives lie on both sides. shares compounds with MEKK3 PB1 HTS. 2.4% of 5,900 active. AID 1892, 2009; in the data active means binding response below about 16% or above about 210%; inactive means in between
# MEKK2mut confirm – mutant MEKK2 PB1-MEK5 binding signal retest – biochemical, single concentration, multiplex bead flow cytometry, confirmation. shares compounds with MEKK3 PB1 HTS. Alexa488-MEK5 binding to MEKK2 mutant. AID 1893, 2009. percent response, % at 10 µM. 2% of 5,900 active; in the data active means percent response mostly above about 71%, no sharp cut-off; inactive means mostly below about 38%;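 further: higher means compound restores mutant binding toward wildtype level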
# MEKK3-MEK5 inh – MEKK3 wild-type PB1 binding to MEK5, inhibitors, confirmation, biochemical, bead multiplex flow cytometry, single concentration, wildtype; shares compounds with MEKK3 PB1 HTS; Alexa488-MEK5 binding to MEKK3; stronger effect = lower value; binding response (% of control), % at 10 µM; 1.8% of 5,900 active; AID 1894, 2009;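 active means binding response below 72% of control, or above a set upper limit, though filed actives all read lower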;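 further: 100% = DMSO only wells and 0% = binding blocked by excess unlabeled MEK5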
# An asterisk follows results filed as active; x = no result given; [ ] = another dose, or the depositor's remark. A selection: hits, their analogues and other compounds. The true share with any hit is near 2.5%.
SMILES,MEKK3 PB1 HTS,Efflux pump mplx,ABCB1 inh,MEKK2wt PB1 HTS,ABCG2 block,MEKK2mut PB1 HTS,MEKK2wt confirm,MEKK2mut confirm,MEKK3-MEK5 inh
O=C(Nc1cc(-c2nc3ncccc3o2)ccc1Cl)c1ccc([N+](=O)[O-])o1,103,0,x,101,x,5,x,x,x
COc1cc(C)c(CN2CCN(CC(=O)Nc3ccccc3C(=O)NC3CC3)CC2)cc1OC,x,0,x,x,x,x,x,x,x
CCOCCCN1CN(Cc2ccccc2)CNC1=S,128*,0,1,104,12,0,106,4,100
CN1CCN(c2ccc(NC(=O)c3ccc(-c4ccc(Br)cc4)o3)cc2)CC1,99,0,0,168*,16,35,173,38,104
COc1ccc(OC)c(Nc2nc(NCc3ccco3)c3ccccc3n2)c1,117,0,x,206*,x,24*,175,61,109
NS(=O)(=O)c1ccc(N=Nc2c(O)c(C(=O)O)cc3ccccc23)cc1,65*[inhibitor],0,x,69,x,-39,96,-4,98
COC(=O)c1cccc(C(=O)Nc2ccc(C)cc2)n1,102,0,0,101,0,0,x,x,x
CCN(CC)C(C)C#CCC(c1ccccc1)c1ccccc1 (stereo not drawn),88,x,x,86,x,-17,x,x,x
Cc1ccc(C(C)C)c(OCCCNCc2cccnc2)c1,100,0,1,109,2,3,x,x,x
NC(=O)C[n+]1cccc(C(=O)Nc2ccccc2)c1,95,0,x,110,x,9,x,x,x
CN(C)CC/C=C1\c2ccccc2Sc2ccc(Cl)cc21,72*[inhibitor],0,0,164*,1,17,136,16,99
Cc1oc(-c2cccc(Cl)c2)nc1CN1CCC(C(=O)NCCCN2CCCC2=O)CC1,102,0,1,103,1,3,x,x,x
CN1CCN(Cn2cc(/C=C/C(=O)c3ccccc3)c3ccccc32)CC1,104,0,0,142*,4,18,111,1,101
O=C(COC(=O)CSc1nnc(-c2ccc(Cl)cc2)o1)Nc1cc(Cl)ccc1Cl,105,0,x,112,x,10,x,x,x
CN(C)CC(O)CN1C(=O)N(CN2C(=O)N(CC(O)CN(C)C)C(=O)C2(C)C)C(C)(C)C1=O (stereo not drawn),100,0,-1,83,5,-10,x,x,x
CCN(CC)CCNC(=O)c1ccc(NC(=O)Cc2ccccc2F)cc1,91,0,0,95,2,-3,x,x,x
CC(C)c1cccc(C(C)C)c1NC(=O)CNCc1ccccc1F,98,0,1,100,9,-1,x,x,x
CC(C)CCSc1nnc(N)s1,104,0,x,100,x,1,x,x,x
COc1ccc2[nH]c(C(=O)N(C)c3ccc(F)cc3F)cc2c1,103,0,x,100,x,11,x,x,x
CCC12OC(=N)C(C#N)(C1C)C(C#N)(C#N)C(c1ccccc1)O2 (stereo not drawn),141*,0,1,109,8,0,108,3,103
Cc1ccc(-c2c[n+](CC(=O)Nc3ccc(C)cc3C)c3n2CCC3)cc1,93,0,x,92,x,-5,x,x,x
Cc1noc(C)c1C(=O)Nc1nccs1,107,0,x,111,x,10,x,x,x
O=C(C[n+]1ccc(/C=C/c2ccccc2)cc1)c1ccc2c(c1)OCCO2,101,0,x,174*,x,32,142,23,97
Oc1oc(-c2cccc3ccccc23)nc1C=NCc1ccccc1,97,x,1,96,14,-2,x,x,x
COc1ccc2c(c1OC)C(=O)N1C2SC[C@H]1C(=O)NC1CC1 (stereo partly drawn),100,0,x,101,x,4,x,x,x
SMILES,MEKK3 PB1 HTS,Efflux pump mplx,ABCB1 inh,MEKK2wt PB1 HTS,ABCG2 block,MEKK2mut PB1 HTS,MEKK2wt confirm,MEKK2mut confirm,MEKK3-MEK5 inh
Cc1cc(NCCCN(C)C)n2nc(-c3cccs3)cc2n1,112,0,1,107,4,26*,107,-2,104
COc1ccc(C(CC(=O)O)NC(=O)c2ccco2)cc1OC (stereo not drawn),110,0,0,111,2,24*,101,-1,99
CN(C)CCNC(=O)COc1ccc(C23CC4CC(CC(C4)C2)C3)cc1,98,0,0,151*,0,14,124,7,103
O=C(CNC(=O)c1cccc(Br)c1)N/N=C/c1cc(Br)cc(Br)c1O,151*,0,2,123,4,22,108,4,105
N=c1sccn1CC(=O)Nc1ccccc1Sc1ccccc1,156*,0,0,178*,3,45,106,0,99
Cc1ccccc1NC(=O)/C=C/c1cccc(C(F)(F)F)c1,85,0,0,85,4,-8,x,x,x
CCc1ccccc1NC(=S)N(Cc1ccc(OC)cc1)CC1CCC(C(=O)O)CC1 (stereo not drawn),105,0,0,102,0,5,x,x,x
CC1(C)CC(O)C(C(O)c2cccc([N+](=O)[O-])c2)C(C)(C)N1 (stereo not drawn),148*,0,0,111,0,1,99,5,103
Cc1cccc(NC(=O)CSc2nnc3ccc(-c4ccccn4)nn23)c1,x,0,x,x,x,x,x,x,x
CS(=O)(=O)NN1C(=O)c2ccccc2NC1c1cc2ccccc2nc1Cl (stereo not drawn),132*,0,0,108,1,0,83,-14,79
COC(=O)c1sccc1NC(=O)c1ccc(C)o1,0.0*[inhibitor],0,1,-1.0*[inhibitor],9,-21,92,-2,99
CC(=O)Nc1nonc1NC(C)=O,2.0*[inhibitor],0,1,3.0*[inhibitor],2,-15,100,0,104
